# Measured values published in PubChem BioAssay AID624466 (The Scripps Research Institute Molecular Screening Center, 2012).
# Screen size: about 360,000 compounds; about 5,400 (1.5%) were called active.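 Rule for the calls: active = inhibition above a per-plate cutoff, the mean inhibition of test compounds on that plate plus 3 SD (cut at about 49% in these data); inactive = the rest.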 The list comes from a sample in which actives are over-represented; it also holds similar structures and randomly drawn compounds.
# Biological target: Trace amine-associated receptor 1 (Homo sapiens) (UniProt Q96RJ0)
# Sequence (Q96RJ0 whole entry, looked up): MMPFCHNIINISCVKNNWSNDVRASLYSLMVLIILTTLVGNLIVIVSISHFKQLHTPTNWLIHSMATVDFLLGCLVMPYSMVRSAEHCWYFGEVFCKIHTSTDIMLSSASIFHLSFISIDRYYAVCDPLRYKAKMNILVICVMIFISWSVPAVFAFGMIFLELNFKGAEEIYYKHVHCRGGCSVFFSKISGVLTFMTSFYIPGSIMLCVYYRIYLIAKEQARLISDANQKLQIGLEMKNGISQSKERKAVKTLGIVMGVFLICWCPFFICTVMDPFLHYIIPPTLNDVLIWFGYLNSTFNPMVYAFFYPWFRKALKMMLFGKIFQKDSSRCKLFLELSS
# Experiment: blockers of beta-PEA-driven TAAR1 calcium signal – Fluo-8 calcium fluorescence, CHO RD-HGA16 cells, primary screen (AID 624466);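 note: 0% = DMSO plus EC80 beta-PEA response and 100% = DMSO alone without agonist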
# Details: CHO RD-HGA16 TAAR1, Fluo-8 calcium fluorescence, antagonist; at 3 µM; stronger effect = higher value
# Procedure, shortened: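 test system = CHO RD-HGA16 cells bearing hTAAR1 | replication = singlicate | controls = DMSO-only wells and EC80 β-PEA-stimulated wells | reagent = EC80 β-phenethylamine stimulus | read-out basis = percent inhibition of PEA-evoked calcium signal, max/basal emission ratio | schedule = seeding 17-24 h prior, 75-min 37 °C, 30-min RT dye loading | signal = kinetic Fluo-8 calcium fluorescence measurement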
row,Compound,inhibition
1,Cc1cccc(C)c1NC(=O)COC(=O)c1c(C)nn(-c2ccccc2)c1C,-6.4% (inactive)
2,COc1cc(SC#N)ccc1N=Cc1c(C)[nH]n(-c2ccc(C)cc2)c1=O,87.5% (active)
3,CC1=NNC(=O)C1CCC(=O)N/N=C\c1ccc(Cl)c(Cl)c1 (stereo not drawn),-10.3% (inactive)
4,CC(C)Oc1cc(F)ccc1-c1cc(C(=O)Nc2ccc(F)cc2)[nH]n1,68.5% (active)
5,S=C(NN=C1CCN(Cc2ccccc2)CC1)NC1CCCCC1,-2.21% (inactive)
6,Cn1c(C(=O)N2CCC(C(N)=O)CC2)cc2c(=O)n(C)c3ccccc3c21,-11.2% (inactive)
7,Cc1ccccc1OCC(=O)Nc1ccc(N2CCN(C(=O)C(C)C)CC2)c(Cl)c1,51.1% (active)
8,S=c1nc2ccccc2c2nc(-c3cccnc3)[nH]n12,5.39% (inactive)
9,C=CCC[C@@H](Cc1ccc(F)cc1)C(=O)OC[C@H](Cc1c[nH]c2ccccc12)NC(=O)[C@@H](CC=C)CC(=O)N(CCO)Cc1ccccc1,38.4% (inactive)
10,COc1cccc(NC(=O)N(C)C[C@@H]2OCc3cn(nn3)CCCC(=O)N([C@@H](C)CO)C[C@H]2C)c1,-3.32% (inactive)
11,CN1CCN(CCC(=O)N/N=C/C=C2\N(C)c3ccccc3C2(C)C)CC1,28.4% (inactive)
12,O=C(Cn1cnc2ccccc2c1=O)NCC1COc2ccccc2O1 (stereo not drawn),-0.58% (inactive)
13,Cn1cccc1C(=O)NNC(=O)COc1ccc(Br)cc1,8.71% (inactive)
14,CC1(C(=O)Nc2ccc3c(c2)OCCO3)CSCC(=O)N1CCOc1ccccc1 (stereo not drawn),-7.49% (inactive)
15,OC(CN=c1sc2ccccc2n1CC(O)COc1ccccc1)COc1ccccc1 (stereo not drawn),67.2% (active)
16,COC(=O)[C@@]12C[C@@H](CC(=O)N3CCC(c4ccccc4)CC3)C(=O)N(Cc3ccccc3)C1=CCC(C)(C)C2,-13.1% (inactive)
17,COc1cccc(C(=O)NCCS(=O)(=O)NCC2CCCO2)c1 (stereo not drawn),4.1% (inactive)
18,N#C/C(=C/c1ccc(N2CCCCC2)o1)C(=O)NCCc1c[nH]c2ccccc12,57.6% (active)
19,O=C(NCc1ccccn1)[C@@H]1CCCN1C(=O)[C@@H]1CCCN1C(=O)c1ccccc1,-3.32% (inactive)
20,CCOc1ncccc1C(=O)OCC(=O)c1c[nH]c2ccccc12,42% (inactive)

row,Compound,inhibition
1,CCS(=O)(=O)Nc1ccc(C2=NN(C(C)=O)C(c3cccs3)C2)cc1 (stereo not drawn),6.89% (inactive)
2,CCCCCn1nnnc1-c1nc2cc3ccccc3cc2[nH]c1=O,21.1% (inactive)
3,Cc1ccc(-c2noc(CNC(=O)c3ccoc3C)n2)cc1,-42.9% (inactive)
4,COC(=O)c1ccc2nc(-c3cccc(Br)c3)c(Cc3ccc(OC)cc3C)n2c1,-4.86% (inactive)
5,CCC(C(=O)OCC(=O)Nc1ccc(C(=O)Nc2ccc(OC)cc2)cc1)c1ccccc1 (stereo not drawn),65.6% (active)
6,Cc1ccc(NC(=O)C(=O)NCc2ccc(/C=N/NC(=O)c3c(C)nc4cc(C)ccn34)o2)cc1,-9.86% (inactive)
7,C=CCn1c(SCc2c(C(=O)OC)sc(N)c2C(=O)OC)nnc1-c1ccc(Cl)cc1,34.7% (inactive)
8,c1ccc2c(c1)OCC(CNc1ncnc3nc[nH]c13)O2 (stereo not drawn),105% (active)
9,COc1ccc(S(=O)(=O)N2CCCCCC2)cc1C(=O)N(C)Cc1cccc(OC)c1OC,3.09% (inactive)
10,Cc1[nH]c2ccccc2c1CC(=O)Nc1ccc(Nc2cccnc2)c(-c2cccc(Cl)c2)c1,-0.4% (inactive)
11,CCC(=O)Nc1c(S(=O)(=O)c2ccccc2)c2nc3ccccc3nc2n1Cc1ccccc1,-31.1% (inactive)
12,CCOc1ccccc1C(=O)N1CCC[C@@H]1C(=O)N1CCC[C@H]1C(=O)NCc1ccccc1,-5.66% (inactive)
13,Cc1cc(Cl)ccc1OCCCC(=O)Nc1cccc(-n2cnnn2)c1,53% (active)
14,COc1ccccc1OCCNC(=O)C(CCSC)NC(=O)COc1ccccc1 (stereo not drawn),-26.3% (inactive)
15,O=C(NCc1ccccc1)[C@H]1CCCN1C(=O)[C@H]1CCCN1C(=O)N1CCOCC1,15.4% (inactive)
16,O=C1/C(=C\c2ccc([N+](=O)[O-])cc2)CS(=O)(=O)C/C1=C/c1ccc([N+](=O)[O-])cc1,36.7% (inactive)
17,CCOC(=O)CNC(=O)N(C)[C@H]1C[C@H]2c3[nH]c4c(-c5ccc6c(c5)OCO6)cccc4c3CCN2C(=O)[C@H]1[C@H](C)O,12.4% (inactive)
18,O=C(N/N=C/c1ccc(OC(=O)c2ccccc2Cl)cc1)c1ccc(O)cc1,68.9% (active)
19,COc1cccc(N(C(=O)C2COc3ccccc3O2)C(C(=O)NC2CCCCC2)c2ccc(O)cc2)c1 (stereo not drawn),-14.6% (inactive)
20,CC1(C)C(=O)Nc2ccccc2N1C(=O)COC(=O)Cn1cnc2ccccc2c1=O,12.5% (inactive)

row,Compound,inhibition
1,CCn1c(/C=C/Nc2ccccc2)[n+](CC)c2ccc(C(=O)OCC(F)(F)F)cc21,-27.5% (inactive)
2,O=C(Nc1ccccc1)N1CCN(C2c3ccccc3-c3ccccc32)CC1,3.75% (inactive)
3,Cc1ccc2nc(COc3ccc(N(C)S(=O)(=O)c4ccccc4)cc3)cc(=O)n2c1,36% (inactive)
4,c1ccc(Cn2nnc3c(NCC4CC4)ncnc32)cc1,-5.34% (inactive)
5,COc1ccc(C(C(=O)Nc2c(C)cccc2C)N2CCN(c3ccc(C)cc3)CC2)cc1 (stereo not drawn),-16.4% (inactive)
6,O=C(NNC(=S)NCc1ccccc1)c1ccc(OC(F)F)cc1,-12.5% (inactive)
7,COc1cccc(NC(=O)CN(C)C(=O)c2cc(Cl)nc3ccccc23)c1,18.8% (inactive)
8,COC(=O)Cc1nnn2c1[C@H](C)[C@H](c1ccccc1[N+](=O)[O-])OCC2,51.6% (active)
9,CC(C)[C@@H](C)/C=C/[C@@H](C)[C@H]1CC[C@@H]2[C@]1(C)CCC1[C@]23C=C[C@]2(C[C@@H](O)CC[C@]12C)N(c1ccc([N+](=O)[O-])cn1)O3 (stereo partly drawn),-12% (inactive)
10,O=C(NNc1c2ccccc2nc2ccccc12)c1cc2ccccc2cc1O,65.3% (active)
11,COC(=O)[C@]12CCCCC=C1N(Cc1cccc3ccccc13)C(=O)[C@H](CC(=O)N1CCOCC1)C2,34.8% (inactive)
12,Cc1cc2c(nc1C)CCCN2C,0.43% (inactive)
13,COC(=O)[C@]12C[C@H](CC(=O)NCc3cccc(C(F)(F)F)c3)C(=O)N(Cc3ccc4c(c3)OCO4)C1=C[C@H](COCc1ccccc1)O[C@@H]2C,-19.1% (inactive)
14,COC(=O)[C@H](CC(C)C)NS(=O)(=O)c1c(F)cccc1F,-8.02% (inactive)
15,Cn1c(C(=O)NCCc2ccsc2)cc2c(=O)n(C)c3ccccc3c21,57.4% (active)
16,COc1ccc(C(=O)OC(C)C(=O)NC2CCCC2)cc1S(=O)(=O)N1CCOCC1 (stereo not drawn),-9.55% (inactive)
17,C/C(=N/Nc1ccc(Cl)cc1)c1cnnc(-c2ccccc2)n1,8.2% (inactive)
18,CCN(CC(=O)Nc1ccc(NC(C)=O)cc1)C(=O)CSC(=S)N1CCCC1,14.2% (inactive)
